Source: PubChem BioAssay (The Scripps Research Institute Molecular Screening Center)
CHRM4 agonist – agonists of human muscarinic M4 receptor (CHRM4) | P08173 | activation, % at 3 µM | actives 0.14% (n = 360,000) | CHO-K1 hM4/Gqi5, Fluo-8 calcium fluorescence; vehicle 0%, full acetylcholine response 100%;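 active = activation above the run mean over all test wells plus 3 SD, cut at about 32% in these data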;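 note: peak over basal fluorescence ratio per well then scaled between controls; 0% = DMSO wells and 100% = acetylcholine at EC100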
Target sequence (P08173 whole entry, looked up): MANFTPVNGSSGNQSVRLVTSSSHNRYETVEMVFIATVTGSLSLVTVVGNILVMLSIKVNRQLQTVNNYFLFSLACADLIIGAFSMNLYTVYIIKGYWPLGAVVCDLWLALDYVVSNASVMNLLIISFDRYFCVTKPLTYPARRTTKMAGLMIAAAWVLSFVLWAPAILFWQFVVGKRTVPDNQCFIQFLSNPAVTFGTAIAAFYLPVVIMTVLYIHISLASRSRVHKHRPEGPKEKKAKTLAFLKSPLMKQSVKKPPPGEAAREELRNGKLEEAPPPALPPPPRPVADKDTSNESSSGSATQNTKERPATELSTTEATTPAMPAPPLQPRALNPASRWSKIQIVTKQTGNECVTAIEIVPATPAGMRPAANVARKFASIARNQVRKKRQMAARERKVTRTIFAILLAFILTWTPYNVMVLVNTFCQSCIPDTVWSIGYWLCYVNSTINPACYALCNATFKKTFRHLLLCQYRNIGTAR
M5 ag – CHRM5 agonism in calcium assay. P08912. CHO-K1 hM5 cells, Fluo-8 calcium fluorescence; 0% DMSO wells, 100% maximal acetylcholine response. activation, % at 3 µM. actives 0.19% (n = 360,000);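 active = activation above the run's mean over test compounds plus 3 SD, cut at about 23% in these data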;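 note: signal is peak over basal fluorescence ratio across the kinetic read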
CHRM5 antagonist – blocks acetylcholine activation of human M5 receptor; actives 0.59% (n = 360,000); P08912; inhibition, % at 3 µM; CHO-hM5 cells, Fluo-8 calcium fluorescence, ACh EC80;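 active = inhibition above a per-plate cutoff, the mean of that plate's test compounds plus 3 SD, cut at about 27% in these data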;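 note: 0% = acetylcholine EC80 with DMSO and 100% = DMSO without agonist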
CHRM4 antagonist – blocks acetylcholine activation of human M4 receptor; CHO-hM4 cells, ACh EC80, Fluo-8 calcium fluorescence; inhibition, % at 3 µM; AID 624125; P08173; actives 0.73% (n = 360,000);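 active = inhibition above its plate's cutoff, the mean inhibition of sample wells plus 3 SD, cut at about 27% in these data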;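 note: 0% = acetylcholine EC80 with DMSO and 100% = DMSO without agonist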
M5 PAM – CHRM5 positive allosteric modulation | activation, % at 3 µM | AID 624038 | P08912 | actives 0.3% (n = 360,000) | CHO-K1 hM5, Fluo-8 calcium, ACh EC20 PAM; 0% = ACh EC20, 100% = ACh EC100;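 active = activation above the run cutoff, the mean activation of all test compounds plus 3 SD, cut at about 18% in these data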
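Measured by: Fluo-8 calcium fluorescence; material: human M5 receptor in CHO-K1 cells; schedule: Post-acetylcholine fluorescence recording 140 s; benchmarks: low control EC20 acetylcholine (0%), high control EC100 acetylcholine (100%); read-out: Max/basal fluorescence ratio as % of EC20–EC100 ACh window; compound: single dose, 3 µM nominal final test concentration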
CHRM4 PAM – potentiates acetylcholine response at human M4 receptor | AID 624126 | actives 0.4% (n = 360,000) | P08173 | activation, % at 3 µM | CHO-K1 hM4/Gqi5, Fluo-8 calcium fluorescence, ACh EC20; 0% = ACh EC20, 100% = maximal ACh;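 active = activation above its plate's cutoff, the mean activation of sample wells plus 3 SD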
Active calls of the source: *. Only some compounds are listed: those with a hit (about 1.9% of all), similar ones and a draw of the others.

SMILES	CHRM4 agonist	M5 ag	CHRM5 antagonist	CHRM4 antagonist	M5 PAM	CHRM4 PAM
CC(Oc1cccc2ccccc12)C(=O)N/N=C/c1cccnc1 (stereo unspecified)	5.8	-1.8	0.6	-1.6	-1.7	22.0*
OC(CNCC#Cc1ccccc1)c1ccccc1 (stereo unspecified)	1.3	-1.4	4.6	-8.4	0.1	-0.3
O=C(NC(NNc1ccc([N+](=O)[O-])cc1)(C(F)(F)F)C(F)(F)F)c1ccc(F)cc1	12.7	9.2	28.9*	9.3	-16.6	-9.2
C[C@@H](NC(=O)c1nc[nH]c1C(=O)NCc1ccccc1)c1ccccc1	1.2	-8.7	8.0	4.8	-4.7	7.2
C=C(C)CSc1nncn1/N=C/c1ccc(OC)cc1	2.0	7.1	-7.8	5.9	1.5	30.4*
C#CCOCCOCCOCCNc1nc(N2CCN(C(=O)[C@H](CCC(=O)O)n3cc(CN)nn3)CC2)nc(N2CCN(C(=O)[C@H](CCCCN)n3cc([C@@H](N)CC(N)=O)nn3)CC2)n1	0.2	0.0	12.1	3.3	-2.4	-3.8
CC(C)CCN1CC(C(=O)NCc2ccc(F)cc2)CC1=O (stereo unspecified)	0.1	-2.1	10.1	0.6	-2.8	-2.2
Cc1cccc(C(=O)N[C@@H](C)C(=O)N2CCN(c3ncccn3)CC2)c1	1.5	2.8	3.0	-3.0	3.6	3.2
COc1cccc(C2C(C(=O)c3cccs3)=C(O)C(=O)N2c2cc(C)on2)c1 (stereo unspecified)	0.3	1.8	2.0	-15.0	26.3*	5.9
CC(=O)NCCNC(=O)c1ccc(NC2=NC3CS(=O)(=O)CC3S2)cc1 (stereo unspecified)	3.5	3.0	29.3*	9.2	26.7*	9.1
Cn1c(=O)c2[nH]c(CCCc3nc4ccccc4[nH]3)nc2n(C)c1=O	0.4	2.7	11.6	1.3	5.6	5.2
CC(C)C(=O)Nc1nc2cc3c(cc2s1)OCCO3	-0.6	3.5	6.4	0.5	-4.4	-8.1
COC(=O)CNC(=S)NC(=O)c1ccc(C(C)(C)C)cc1	-0.9	-16.5	7.8	26.8*	-19.7	-22.5
CCCC(=O)Nc1ccc(OCC(O)CNC(C)C)c(C(C)=O)c1 (stereo unspecified)	1.6	-1.1	9.6	99.9*	-17.6	-18.0
O=C(NCc1ccc(F)cc1)C1CC(=O)N(CCc2ccccc2)C1 (stereo unspecified)	2.6	0.2	5.9	14.6	18.6*	-3.4
CCN(CC)CCN(C(=O)c1ccc2ccccc2c1)c1nc2ccc(F)cc2s1	1.1	-5.9	1.1	-6.8	0.7	17.6*
COC(=O)c1ccc(/C=C(\C#N)c2nc3ccccc3s2)cc1	5.8	3.8	-5.8	-1.8	1.0	2.2
CC(NC(=O)c1ccc(Cl)cc1Cl)C(c1ccccc1)N1CCOCC1 (stereo unspecified)	0.4	-3.4	7.5	-0.7	-2.5	2.1
CCNc1ccc(Br)cc(C(=O)/C=C/c2c(Cl)cccc2Cl)c1=O	3.2	0.9	9.8	38.2*	4.0	-1.9
O=C(NC(=S)N1CCCCC1CO)c1cccs1 (stereo unspecified)	0.3	-3.6	1.4	-0.2	24.3*	8.5
CCOc1cc(NCc2ccccc2)c2ncn(C(C)C)c2c1	7.0	5.5	9.5	-4.0	2.2	-2.4
Oc1ccccc1/C=N/N1CCCCC1	0.5	5.0	29.8*	-0.2	-8.5	-3.4
O=C(Nc1cccc(Cl)c1)Nc1cccc(Cl)c1	15.9	-1.1	23.0	3.4	-22.5	-2.1
Cn1c(=O)c2[nH]c(-c3cccnc3)nc2n(C)c1=O	0.8	-2.7	-12.7	-8.6	-0.2	31.4*
COc1cc(C2NC(=O)NC(O)(C(F)(F)F)C2C(=O)c2cccs2)ccc1O (stereo unspecified)	1.0	0.3	3.5	7.2	-1.0	0.1
SMILES	CHRM4 agonist	M5 ag	CHRM5 antagonist	CHRM4 antagonist	M5 PAM	CHRM4 PAM
COCCNc1nc(NCc2ccccc2)nc2ccsc12	142.4*	82.1*	96.9*	99.7*	-22.3	-14.9
CC(C)(C)c1ccc(C(=O)NC(=S)NCc2cccnc2)cc1	2.5	-8.5	-2.3	-16.7	-18.8	-7.8
COCCN(C(=O)COC(=O)CCC(=O)c1ccc(Cl)cc1)c1c(N)n(Cc2ccccc2)c(=O)[nH]c1=O	0.4	-4.3	10.7	-0.8	0.4	5.7
Cc1onc(-c2ccccc2)c1C(=O)N/N=C/c1cc2c(cc1Br)OCO2	2.0	-5.9	10.9	-10.5	-16.9	-3.3
O=C(NNC(=O)c1cc(Cl)ccc1O)c1ccc(NS(=O)(=O)c2cccs2)cc1	-0.7	2.5	-0.5	4.1	3.4	-1.0
O=C1NC(=O)C2(N1)C(=O)c1cccc3cccc2c13 (stereo unspecified)	161.3*	36.5*	16.6	28.7*	-8.6	-16.6
CN1C(=O)/C(=C/c2ccc(C(F)(F)F)cc2)Sc2ccc(C(=O)N3CCN(c4ccccn4)CC3)cc21	4.9	-4.6	37.0*	-25.1	-12.4	5.5
Cc1cccc(N2CCN(C(=O)CNC(=O)c3cccc([N+](=O)[O-])c3)CC2)c1C	1.9	-3.1	24.9	3.8	-9.1	-12.7
CS(=O)(=O)c1ccccc1-c1nnc(NC(=O)c2ccco2)o1	0.2	-0.1	-3.2	39.4*	0.3	-4.2
CC(=O)Nc1ccc(NC2=C/C(=N/S(=O)(=O)c3cccs3)c3ccccc3C2=O)cc1	15.0	2.7	28.0*	11.3	-5.0	-8.5
COc1ccc(C(=O)NNC(=S)NC(=O)C(C)(C)C)cc1	87.6*	27.2*	12.4	7.5	-18.9	-29.7
CCc1c(-c2ccccc2)ncn1Cc1cccc(-c2ccccc2)c1	8.6	1.4	27.2*	3.6	-15.5	-8.0
COc1ccc(-c2nn(-c3ccccc3)cc2C(=O)NC(=S)Nc2cc(Cl)ccc2Cl)cc1	2.1	5.5	-15.8	-0.7	22.1*	26.7
Cc1ccc(S(=O)(=O)N2C[C@H]3n4c(=O)ccc(=O)n4C[C@H](OC(=O)NCc4ccco4)[C@@]3(O)C2)cc1	0.6	0.1	3.6	-11.6	1.3	7.5
CCCCCCSc1cccc(-c2nc3ccc(C)cn3c2NCc2ccccc2)c1	5.4	-1.5	13.6	14.4	-2.6	-8.7
COc1ccc(S(N)(=O)=O)cc1C(N)=O	0.9	0.1	-1.9	-1.4	0.8	17.3
CC1CC(C(=O)Nc2ccccc2)C(=O)O1 (stereo unspecified)	0.5	4.1	-3.8	-3.0	2.7	-2.4
Cc1nnc(SCCn2c(N3CCCC(C)C3)nc3c2c(=O)[nH]c(=O)n3C)s1 (stereo unspecified)	0.6	3.3	-14.9	16.2	19.5*	8.1
